Experimental data reported in ChEMBL document CHEMBL5634116, “Strategies for developing retinoic acid receptor alpha-selective antagonists as novel agents for male contraception” (Eur J Med Chem, 2023).
Converted amounts (≈) assume the structure as drawn. The source made the active and inactive calls. The rule behind the calls is not given here.

Columns and labels:
[1] = system: Mus musculus; test: Effect on spermatogenesis in CD-1 mouse assessed as sperm count at 5 mg/kg/day, po for 7 days measured on day 1 post-cessation of drug treatment by hemocytometry (reference value: 55.50 +/- 8.18 x 10^6No_unit); assay type: functional; conditions: time 8 day
[2] = Solubility of compound in PBS at pH 7.4; assay type: physicochemical; conditions: buffer
How it was run: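 Solubility measured in PBS, pH 7.4.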

[3] = system: Mus musculus; test: Effect on spermatogenesis in CD-1 mouse assessed as sperm count at 10 mg/kg/day, po for 2 weeks measured on day 1 post-cessation of drug treatment by hemocytometry (reference value: 41.80 +/- 7.92 x 10^6No_unit); assay type: functional; conditions: time 15 day
[4] = biological target: T1, Retinoic acid receptor gamma (Homo sapiens, UniProt P13631); test: Antagonist activity at recombinant human RAR-gamma expressed in mammalian cells in presence of ATRA by luciferase reporter gene based transactivation assay; assay type: cell-based
T1 sequence (P13631 whole entry): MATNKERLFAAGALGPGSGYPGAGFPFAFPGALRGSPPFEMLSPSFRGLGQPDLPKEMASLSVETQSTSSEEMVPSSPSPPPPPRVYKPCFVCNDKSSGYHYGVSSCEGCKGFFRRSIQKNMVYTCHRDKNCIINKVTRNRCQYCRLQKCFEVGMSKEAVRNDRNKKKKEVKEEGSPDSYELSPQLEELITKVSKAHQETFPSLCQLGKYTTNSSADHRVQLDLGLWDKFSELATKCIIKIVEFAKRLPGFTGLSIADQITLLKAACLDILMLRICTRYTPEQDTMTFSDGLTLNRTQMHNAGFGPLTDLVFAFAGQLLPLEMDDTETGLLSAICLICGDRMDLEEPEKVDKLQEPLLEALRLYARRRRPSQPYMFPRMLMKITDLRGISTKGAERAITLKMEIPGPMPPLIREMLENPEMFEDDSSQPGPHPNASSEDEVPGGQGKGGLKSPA
How it was run: (§1)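 Compounds 8-point dose response in triplicate, DMSO final 0.4%; overnight at 37 °C, 5% CO2; luminescence after 30 min detection reagent. IC50 by four-parameter logistic fit; agonist-free wells set background.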

[5] = biological target: T2, Retinoic acid receptor alpha (Homo sapiens, UniProt P10276); test: Antagonist activity at recombinant human RAR-alpha expressed in mammalian cells in presence of 9-cis-RA by luciferase reporter gene based transactivation assay; assay type: cell-based; how it was run: as §1
T2 sequence (P10276 whole entry): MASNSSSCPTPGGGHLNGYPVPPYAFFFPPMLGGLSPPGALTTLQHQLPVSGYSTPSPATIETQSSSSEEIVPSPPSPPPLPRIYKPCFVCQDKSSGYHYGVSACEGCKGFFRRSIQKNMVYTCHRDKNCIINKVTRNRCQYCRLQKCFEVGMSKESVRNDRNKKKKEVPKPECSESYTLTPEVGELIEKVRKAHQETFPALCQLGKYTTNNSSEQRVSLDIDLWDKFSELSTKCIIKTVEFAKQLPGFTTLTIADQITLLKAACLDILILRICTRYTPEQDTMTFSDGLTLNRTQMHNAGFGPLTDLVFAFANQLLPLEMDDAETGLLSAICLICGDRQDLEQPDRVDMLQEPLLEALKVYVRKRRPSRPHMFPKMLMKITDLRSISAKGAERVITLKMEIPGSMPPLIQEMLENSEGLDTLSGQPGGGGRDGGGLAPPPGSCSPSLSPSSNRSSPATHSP

[6] = system: Mus musculus; test: Effect on spermatogenesis in CD-1 mouse assessed as sperm count at 5 mg/kg/day, po for 7 days measured after 4 weeks post-cessation of drug treatment by hemocytometry; assay type: functional; conditions: time 5 weeks
[7] = system: Mus musculus; test: Effect on spermatogenesis in CD-1 mouse assessed as abnormal stage IX tubules at 10 mg/kg/day, po for 2 weeks measured measured after 4 weeks post-cessation of drug treatment by hematoxylin counter-staining based analysis; assay type: functional, organism-based; conditions: time 6.0 weeks
How it was run: (§2)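 CD1 males given 10 mg/kg/day orally for 2 weeks dissolved in 20% aqueous Kollisolv (n = 10 per time point); vehicle-only controls n = 5. Testes collected one day or 4 weeks after cessation, fixed in 4% paraformaldehyde or Bouin's, paraffin-embedded, PAS-stained with hematoxylin counterstain and tubules staged by bright-field microscopy.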

[8] = system: Mus musculus; test: Effect on spermatogenesis in CD-1 mouse assessed as abnormality in spermatid translocation at 5 mg/kg/day, po for 7 days measured after 4 weeks post-cessation of drug treatment by hematoxylin counter-staining based analysis; assay type: functional, organism-based; conditions: time 5.0 weeks
[9] = system: Mus musculus; test: Effect on spermatogenesis in CD-1 mouse assessed as spermatids in abnormal stage IX tubules at 5 mg/kg/day, po for 7 days measured after 4 weeks post-cessation of drug treatment by hematoxylin counter-staining based analysis; assay type: functional, organism-based; conditions: time 5.0 weeks
[10] = system: Mus musculus; test: Effect on spermatogenesis in CD-1 mouse assessed as sperm count at 10 mg/kg/day, po for 2 weeks measured after 4 weeks post-cessation of drug treatment by hemocytometry (reference value: 50.30 +/- 5.90 x 10^6No_unit); assay type: functional; conditions: time 6 weeks
[11] = system: Mus musculus; test: Effect on spermatogenesis in CD-1 mouse assessed as reduction in sperm count administered as Carbitol formulation at 10 mg/kg/day, po for 28 days consecutively measured on day 1 post-cessation of drug treatment by hemocytometry relative to control; assay type: functional; set-up: scale not given: the % may be the effect or the level left; conditions: time 29 day
[12] = system: Mus musculus; test: Effect on spermatogenesis in CD-1 mouse assessed as abnormality in spermatid translocation at 10 mg/kg/day, po for 2 weeks measured measured after 4 weeks post-cessation of drug treatment by hematoxylin counter-staining based analysis; assay type: functional, organism-based; conditions: time 6.0 weeks; how it was run: as §2
[13] = system: Mus musculus; test: Effect on spermatogenesis in CD-1 mouse assessed as abnormal epididymal sperm morphology at 5 mg/kg/day, po for 7 days measured after 4 weeks post-cessation of drug treatment by hematoxylin counter-staining based analysis; assay type: functional, organism-based; conditions: time 5.0 weeks
[14] = biological target: T3, Retinoic acid receptor beta (Homo sapiens, UniProt P10826); test: Agonist activity at recombinant human RAR-beta expressed in mammalian cells by luciferase reporter gene based transactivation assay; assay type: cell-based
T3 sequence (P10826 whole entry): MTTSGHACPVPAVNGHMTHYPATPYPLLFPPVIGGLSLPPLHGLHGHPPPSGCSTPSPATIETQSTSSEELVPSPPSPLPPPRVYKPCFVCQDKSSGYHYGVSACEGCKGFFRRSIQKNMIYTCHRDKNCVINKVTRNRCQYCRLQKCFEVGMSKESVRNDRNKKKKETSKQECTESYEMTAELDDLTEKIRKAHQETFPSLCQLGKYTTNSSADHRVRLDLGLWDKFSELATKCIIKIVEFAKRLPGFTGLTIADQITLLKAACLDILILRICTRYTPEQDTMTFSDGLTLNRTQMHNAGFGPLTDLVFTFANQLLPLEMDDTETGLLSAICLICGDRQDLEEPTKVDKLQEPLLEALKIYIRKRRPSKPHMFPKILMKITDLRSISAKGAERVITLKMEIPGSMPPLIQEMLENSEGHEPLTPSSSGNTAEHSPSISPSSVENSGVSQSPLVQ
How it was run: (§3)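 Human RAR-subtype luciferase reporter cells (RARE-driven). Compounds in DMSO (final 0.4%) tested as 8-point dose response in triplicate. Incubated overnight at 37 °C in 5% CO2, then detection reagent 30 min at r.t. and luminescence measured. EC50 by four-parameter logistic fit, mean ± SEM from geometric mean of log EC50 across independent experiments.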

[15] = biological target: T1, Retinoic acid receptor gamma; test: Agonist activity at recombinant human RAR-gamma expressed in mammalian cells by luciferase reporter gene based transactivation assay; assay type: cell-based; how it was run: as §3

Which results are given for `Cc1ccc(C2=CC(C)(C)Oc3ccc(C(=O)Nc4ccc(C(=O)O)cc4)cc32)cc1`?
Activity [1]: 24.5 10^6No_unit; solubility [2]: 4.2 µM (≈ 1.74 µg/mL); Activity [3]: 37.2 10^6No_unit; IC50 [4]: 0.31 µM; IC50 [5]: 0.0046 µM; Activity [6]: 54.9 10^6No_unit; Activity [7]: inactive; Activity [8]: inactive; Activity [9]: inactive; Activity [10]: 44.75 10^6No_unit; Activity [11]: ~73%; Activity [12]: inactive; Activity [13]: inactive; EC50 [14]: 0.075 µM; EC50 [15]: 0.52 µM
